Key:
Format in all cases: functional
Mus musculus [1] = assay: Number of survivors on 60th day at dose 5 mg/kg/day in 10 mice implanted with P388 leukemia cell line; 0/10
Mus musculus [2] = assay: Number of survivors on 30th day at dose 7.5 mg/kg/day in 10 mice implanted with P388 leukemia cell line; 0/10
Mus musculus [3] = assay: Number of survivors on 60th day at dose 7.5 mg/kg/day in 10 mice implanted with P388 leukemia cell line; 0/10
Mus musculus [4] = assay: Number of survivors on 30th day at dose 10 mg/kg/day in 10 mice implanted with P388 leukemia cell line; 0/10
Mus musculus [5] = assay: Percent increase in life span at dose 5 mg/kg/day in 10 mice implanted with P388 leukemia cell line
Procedure, shortened: (§1)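 Female DBA2 mice inoculated iv on day 0 with 10^4 P388 cells; single iv treatment on day 1 with drug as sulfate salt in physiological saline. Survival followed; %ILS from all deaths and survivors as (T/C × 100) − 100, maximal MST 30 days; survivors counted on days 30 and 60. Most experiments confirmed three times.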

Mus musculus [6] = assay: Number of survivors on 60th day at dose 10 mg/kg/day in 10 mice implanted with P388 leukemia cell line; 0/10
Mus musculus [7] = assay: Number of survivors on 30th day at dose 5 mg/kg/day in 10 mice implanted with P388 leukemia cell line; 0/10
Mus musculus [8] = assay: Percent increase in life span at dose 10 mg/kg/day in 10 mice implanted with P388 leukemia cell line; procedure, shortened: as §1
Mus musculus [9] = assay: Percent increase in life span at dose 7.5 mg/kg/day in 10 mice implanted with P388 leukemia cell line
Mus musculus [10] = assay: Number of survivors on 60th day at dose 60 mg/kg/day in 10 mice implanted with P388 leukemia cell line; 0/10; procedure, shortened: as §1
Mus musculus [11] = assay: Percent increase in life span at dose 65 mg/kg/day in 10 mice implanted with P388 leukemia cell line; procedure, shortened: as §1
Mus musculus [12] = assay: Percent increase in life span at dose 80 mg/kg/day in 10 mice implanted with P388 leukemia cell line; procedure, shortened: as §1
Mus musculus [13] = assay: Number of survivors on 60th day at dose 55 mg/kg/day in 10 mice implanted with P388 leukemia cell line; 0/10
Mus musculus [14] = assay: Number of survivors on 30th day at dose 65 mg/kg/day in 10 mice implanted with P388 leukemia cell line; 0/10
Mus musculus [15] = assay: Percent increase in life span at dose 60 mg/kg/day in 10 mice implanted with P388 leukemia cell line; procedure, shortened: as §1
Mus musculus [16] = assay: Number of survivors on 30th day at dose 70 mg/kg/day in 10 mice implanted with P388 leukemia cell line; 0/10
Mus musculus [17] = assay: Percent increase in life span at dose 70 mg/kg/day in 10 mice implanted with P388 leukemia cell line; procedure, shortened: as §1
Mus musculus [18] = assay: Number of survivors on 60th day at dose 80 mg/kg/day in 10 mice implanted with P388 leukemia cell line; 0/10
Mus musculus [19] = assay: Percent increase in life span at dose 55 mg/kg/day in 10 mice implanted with P388 leukemia cell line; procedure, shortened: as §1
Mus musculus [20] = assay: Number of survivors on 60th day at dose 65 mg/kg/day in 10 mice implanted with P388 leukemia cell line; 0/10
Mus musculus [21] = assay: Number of survivors on 30th day at dose 55 mg/kg/day in 10 mice implanted with P388 leukemia cell line; 0/10
Mus musculus [22] = assay: Number of survivors on 30th day at dose 60 mg/kg/day in 10 mice implanted with P388 leukemia cell line; 0/10
Mus musculus [23] = assay: Number of survivors on 30th day at dose 80 mg/kg/day in 10 mice implanted with P388 leukemia cell line; 0/10
Mus musculus [24] = assay: Number of survivors on 60th day at dose 70 mg/kg/day in 10 mice implanted with P388 leukemia cell line; 0/10
Mus musculus [25] = assay: Number of survivors on 60th day at dose mg/kg/day in 10 mice implanted with P388 leukemia cell line; 1/10
Mus musculus [26] = assay: Percent increase in life span of DBA2 mice after inoculation with L1210 leukemia intravenously at a dose of 50 mg/kg per day; conditions: route intravenous
Procedure, shortened: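 Female DBA2 mice inoculated iv on day 0 with 10^4 L1210 cells; drugs given iv as sulfate salts in physiological saline, mostly once on day 1. %ILS from all deaths and survivors as (T/C × 100) − 100; survivors scored on days 30 and 60.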

Mus musculus [27] = assay: Number of survivors of DBA2 mice on 60th day after inoculation with L1210 leukemia cell line intravenously at a dose of 50 mg/kg/day; 0/10; conditions: route intravenous
Mus musculus [28] = assay: Number of survivors on 30th day at dose 50 mg/kg/day in 10 mice implanted with P388 leukemia cell line; 2/10
Mus musculus [29] = assay: Number of survivors on 30th day at dose 40 mg/kg/day in 10 mice implanted with P388 leukemia cell line; 1/10
Mus musculus [30] = assay: Number of survivors on 60th day at dose mg/kg/day in 10 mice implanted with P388 leukemia cell line; 5/10
Mus musculus [31] = assay: Number of survivors on 30th day at dose 60 mg/kg/day in 10 mice implanted with P388 leukemia cell line; 5/10
Mus musculus [32] = assay: Number of survivors on 30th day at dose 55 mg/kg/day in 10 mice implanted with P388 leukemia cell line; 7/10
Mus musculus [33] = assay: Number of survivors on 60th day at dose mg/kg/day in 10 mice implanted with P388 leukemia cell line; 7/10
Mus musculus [34] = assay: Number of survivors on 60th day at dose mg/kg/day in 10 mice implanted with P388 leukemia cell line; 4/10
Mus musculus [35] = assay: Percent increase in life span at dose 50 mg/kg/day in 10 mice implanted with P388 leukemia cell line; procedure, shortened: as §1
Mus musculus [36] = assay: Percent increase in life span at dose 40 mg/kg/day in 10 mice implanted with P388 leukemia cell line; procedure, shortened: as §1
Mus musculus [37] = assay: Number of survivors of DBA2 mice on 30th day after inoculation with L1210 leukemia cell line intravenously at a dose of 50 mg/kg/day; 0/10; conditions: route intravenous
Mus musculus [38] = assay: Number of survivors on 60th day at dose mg/kg/day in 10 mice implanted with P388 leukemia cell line; 2/10
Mus musculus [39] = assay: Number of survivors on 30th day at dose 70 mg/kg/day in 10 mice implanted with P388 leukemia cell line; 5/10
Mus musculus [40] = assay: Number of survivors on 30th day at dose 80 mg/kg/day in 10 mice implanted with P388 leukemia cell line; 7/10

Structure (SMILES): CCOC(=O)[C@H](CO)NC(=O)[C@@]1(O)[C@H](O)[C@]2(CC)C=CCN3CC[C@@]4(c5cc([C@@]6(C(=O)OC)C[C@H]7C[N@](CCc8c6[nH]c6ccccc86)C[C@](O)(CC)C7)c(OC)cc5N(C)[C@@]14C)[C@@H]32
- Survivors (Mus musculus [1]): 0
- Survivors (Mus musculus [2]): 0
- Survivors (Mus musculus [3]): 0
- Survivors (Mus musculus [4]): 0
- ILS at 5 mg/kg/day (Mus musculus [5]): 16%
- Survivors (Mus musculus [6]): 0
- Survivors (Mus musculus [7]): 0
- ILS at 10 mg/kg/day (Mus musculus [8]): 32%
- ILS at 7.5 mg/kg/day (Mus musculus [9]): 26%

Structure (SMILES): CCCCOC(=O)[C@H](CC(C)C)NC(=O)[C@@]1(O)[C@H](O)[C@]2(CC)C=CCN3CC[C@@]4(c5cc([C@@]6(C(=O)OC)C[C@H]7C[N@](CCc8c6[nH]c6ccccc86)C[C@](O)(CC)C7)c(OC)cc5N(C)[C@@]14C)[C@@H]32
- Survivors (Mus musculus [10]): 0
- ILS at 65 mg/kg/day (Mus musculus [11]): 13.8%
- ILS at 80 mg/kg/day (Mus musculus [12]): 27.6%
- Survivors (Mus musculus [13]): 0
- Survivors (Mus musculus [14]): 0
- ILS at 60 mg/kg/day (Mus musculus [15]): 26%
- Survivors (Mus musculus [16]): 0
- ILS at 70 mg/kg/day (Mus musculus [17]): 26.7%
- Survivors (Mus musculus [18]): 0
- ILS at 55 mg/kg/day (Mus musculus [19]): 23%
- Survivors (Mus musculus [20]): 0
- Survivors (Mus musculus [21]): 0
- Survivors (Mus musculus [22]): 0
- Survivors (Mus musculus [23]): 0
- Survivors (Mus musculus [24]): 0

Structure (SMILES): CCCCOC(=O)[C@H](Cc1c[nH]c2ccccc12)NC(=O)[C@@]1(O)[C@H](O)[C@]2(CC)C=CCN3CC[C@@]4(c5cc([C@@]6(C(=O)OC)C[C@H]7C[N@](CCc8c6[nH]c6ccccc86)C[C@](O)(CC)C7)c(OC)cc5N(C)[C@@]14C)[C@@H]32
- Survivors (Mus musculus [25]): 1
- ILS at 50 mg/kg/day (Mus musculus [26]): 44%
- Survivors (Mus musculus [27]): 0
- ILS at 80 mg/kg/day (Mus musculus [12]): > 216%
- Survivors (Mus musculus [28]): 2
- Survivors (Mus musculus [29]): 1
- ILS at 60 mg/kg/day (Mus musculus [15]): 140%
- Survivors (Mus musculus [30]): 5
- Survivors (Mus musculus [31]): 5
- Survivors (Mus musculus [32]): 7
- Survivors (Mus musculus [33]): 7
- ILS at 70 mg/kg/day (Mus musculus [17]): 52%
- Survivors (Mus musculus [34]): 4
- ILS at 55 mg/kg/day (Mus musculus [19]): > 163%
- ILS at 50 mg/kg/day (Mus musculus [35]): 31.6%
- ILS at 40 mg/kg/day (Mus musculus [36]): 63%
- Survivors (Mus musculus [37]): 0
- Survivors (Mus musculus [38]): 2
- Survivors (Mus musculus [39]): 5
- Survivors (Mus musculus [40]): 7

From ChEMBL document CHEMBL1122917, “Vinblastin-23-oyl amino acid derivatives: chemistry, physicochemical data, toxicity, and antitumor activities against P388 and L1210 leukemias” (J Med Chem, 1985)
